Results as given in ChEMBL document CHEMBL1143018, “Synthesis and activity studies of analogues of the rat selective toxicant norbormide” (Bioorg Med Chem, 2007).
Activity calls are given as the source filed them. No cut-off for these calls is given here.

Columns and labels:
Heart = experiment: Coronaroconstriction in Wistar rat heart Langendorff preparations at 1 uM; type: functional, tissue-based
[1] = Vasoconstriction effect in Wistar rat caudal artery; type: functional, tissue-based
Method in brief: (§1)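 Endothelium-denuded rat caudal artery rings; denudation was confirmed by absence of carbamylcholine-induced relaxation. Cumulative concentration–response curves were run over 0.1–50 µM. Contractions were expressed as a percentage of the 90 mM KCl-induced contraction. Values are mean of at least 4 rings.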

[2] = Vasoconstriction effect in Wistar rat caudal artery relative to KCl; type: functional, tissue-based; method in brief: as §1
Liver [3] = experiment: Stimulation of mitochondrial permeability transition measured by Ca2+ retention capacity of Wistar Albino rat liver mitochondria at 50 uM; type: functional
Method in brief: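 Liver mitochondria from Albino Wistar rats, isolated by differential centrifugation and suspended in Tris/HCl pH 7.4 with 0.25 M sucrose and 0.1 mM EGTA. Only preparations with RCR ≥ 3.0 (Clark electrode, succinate, 25 °C) were used. MPT was induced by Ca2+ at 25 °C in medium of 200 mM sucrose, 10 mM Tris–MOPS, 10 µM EGTA–Tris, 1 mM Pi, 0.5 µg/mL oligomycin, 5 mM succinate, 2 µM rotenone, pH 7.4.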

Rattus norvegicus [4] = experiment: Toxicity in Wistar rat assessed as death at 20 mg/kg, ip after 1 hr; type: functional, organism-based; design: dose 20 mg/kg
Aorta = experiment: Vasodilation activity assessed as inhibition of KCl-induced contraction in Wistar rat aorta at 50 uM; type: functional
Method in brief: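 Rat aortic rings were contracted with 90 mM KCl with and without a maximal concentration of compound. Inhibition was calculated as 100 × (C − AC)/C, where C and AC are the contractile effects in milligrams with KCl alone and with compound.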

Rattus norvegicus [5] = experiment: Toxicity in Wistar rat assessed as death at 40 mg/kg, ip after 1 hr; type: functional, organism-based; design: dose 40 mg/kg
Method in brief: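 Four male Wistar rats (150–250 g) per compound. Drug was dissolved in DMSO at 40 mg/kg and injected intraperitoneally. Animals were kept in a quiet room and watched every 15 min for early signs of toxicity. Four rats given solvent alone served as controls.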

Liver [6] = experiment: Stimulation of mitochondrial permeability transition measured by Ca2+ retention capacity of mouse liver mitochondria; type: functional

EC50 [1] [µM] | Structure (SMILES) | Activity (Heart) | Activity [2] [%] | Activity (Rattus norvegicus [4]) | inhibition at 50 µM (Aorta) [%] | also measured
 | O=C1NC(=O)[C@H]2C3C=CC(C3)[C@@H]12 | inactive |  |  |  | 
7.8 | O=C1NC(=O)C2C3C=CC(C3=C(c3ccccc3)c3ccccn3)C12 (stereo not given) | inactive | 193 | Not toxic |  | Activity (Liver [3]): Active
1 | O=C1NC(=O)C2C3C(C(O)(c4ccccc4)c4ccccn4)=CC(/C3=C(/c3ccccc3)c3ccccn3)C12 (stereo not given) | Active | 209 | Toxic | 64 | 
 | O=C1NC(=O)[C@H]2C3CC(C=C3C(O)(c3ccccc3)c3ccccn3)[C@@H]12 (stereo not given in full) | inactive |  |  |  | 
 | CC(O)(c1ccccc1)c1ccccn1 (stereo not given) | inactive |  |  |  | 
4.2 | O=C1NC(=O)[C@H]2C3C(C(O)(c4ccccc4)c4ccccn4)=CC(C3=C(c3ccccc3)c3ccccc3)[C@@H]12 (stereo not given in full) | Active | 185 |  | 42 | Activity (Rattus norvegicus [5]): Toxic
 | O=C1NC(=O)C2C3OC(C=C3C(O)(c3ccccc3)c3ccccn3)C12 (stereo not given) | inactive |  |  |  | 
 | O=C1NC(=O)[C@H]2C3C=C(C(O)(c4ccccc4)c4ccccn4)C(C3=C(c3ccccc3)c3ccccc3)[C@@H]12 (stereo not given in full) | inactive |  |  | 31 | 
 | OC(C1=CC2CCC1C2)(c1ccccc1)c1ccccn1 (mixture of isomers) | inactive |  | Not toxic | 69 | 
 | O=C1NC(=O)[C@H]2C3C=C(C(O)(c4ccccc4)c4ccccn4)C(C3)[C@@H]12 (stereo not given in full) | inactive |  |  |  | 
 | O=C1CCC(=O)N1 | inactive |  |  |  | 
 | OC(C1=CC2CCC1/C2=C(\c1ccccc1)c1ccccn1)(c1ccccc1)c1ccccn1 (mixture of isomers) | inactive |  | Not toxic | 60 | 
11 | C=C(c1ccccc1)c1ccccn1 | inactive | 185 | Not toxic |  | Activity (Liver [3]): Active; Activity (Liver [6]): inactive
